# Tests used:
# [1] = test system: Akt; experiment: Western blot analysis of cytosolic Hsp90-dependent client protein Akt; type: cell-based; conditions: geldanamycin 0.5 μM, 24 h; all cell lines
# Summary of the method: (§1)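 MDA-MB-231 and PC3-MM2 (DMEM), SK-MEL-28 (EMEM) or A549 (F-12K) cells, each in medium with 10% FBS and penicillin/streptomycin, were seeded at 100,000 cells/mL and grown 24 h at 37°C, 5% CO2. Cells were then treated with test compound, geldanamycin (0.5 μM) or DMSO vehicle for 24 h. Cold-PBS harvest, lysis with protease inhibitors, BCA-equalised protein, reducing 10% gels, PVDF, HRP chemiluminescence; actin loading control.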
# [2] = test system: Hsp70; experiment: Western blot analysis of Hsp70 induction; type: cell-based; conditions: geldanamycin 0.5 μM, 24 h; all cell lines
# Summary of the method: as §1
compound,measurement,setting,value
COC1=C2C[C@@H](C)C[C@H](OC)[C@H](O)[C@@H](C)/C=C(\C)[C@H](OC(N)=O)[C@@H](OC)/C=C\C=C(/C)C(=O)NC(=CC1=O)C2=O [geldanamycin],degradation of Akt,[1],induced the degradation of Akt
same,levels of Hsp70,[2],increased the levels of Hsp70

# Source: article PMC5722212 (Chemistry (Weinheim an der Bergstrasse, Germany), 2017)
